Experimental data: ChEMBL document CHEMBL1153089, “Synthesis, antibacterial activities and molecular docking studies of peptide and Schiff bases as targeted antibiotics” (Bioorg Med Chem, 2009)
Converted amounts (≈) assume the structure as drawn.

Key:
[1] = target: T1, 3-oxoacyl-[acyl-carrier-protein] synthase 3 (Escherichia coli, UniProt C3TDZ2); test: Inhibition of Escherichia coli Beta-ketoacyl-ACP synthase III expressed in Escherichia coli BL21 (DE3) by liquid scintillation counting
T1 sequence (C3TDZ2 whole entry): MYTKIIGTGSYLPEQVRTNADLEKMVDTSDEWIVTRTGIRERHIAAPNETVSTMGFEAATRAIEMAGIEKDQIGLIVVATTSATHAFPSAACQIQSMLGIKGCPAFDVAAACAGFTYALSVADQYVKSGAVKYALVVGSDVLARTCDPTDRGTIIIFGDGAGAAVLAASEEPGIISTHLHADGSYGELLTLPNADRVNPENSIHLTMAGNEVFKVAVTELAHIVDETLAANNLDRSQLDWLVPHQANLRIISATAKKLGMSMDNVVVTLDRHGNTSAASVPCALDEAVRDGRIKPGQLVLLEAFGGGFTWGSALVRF
Outline: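 His-tagged E. coli KAS III from pET30 in BL21(DE3), purified on Ni-NTA and stored in 20 mM Tris pH 7.6, 100 mM NaCl, 1 mM DTT, 20% glycerol. The radiometric assay precipitated product with ice-cold 10% TCA and redissolved it in 0.5 M NaOH. ³H incorporation was counted by liquid scintillation. Inhibitors were added from DMSO stock, with final DMSO ≤2%. IC50 was determined.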

Pseudomonas aeruginosa = test: Antimicrobial activity against Pseudomonas aeruginosa ATCC 13525 after 24 hrs by MTT assay; type: functional; details: ATCC 13525, 24 h
Outline: (§1)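 MIC by broth microdilution in Mueller–Hinton medium. Compounds were serially diluted in DMSO in the medium. Inoculum was about 10⁵ cfu/mL. Plates were incubated at 37 °C for 24 h. MIC was read visually with MTT colorimetric staining.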

Staphylococcus aureus = test: Antimicrobial activity against Staphylococcus aureus ATCC 6538 after 24 hrs by MTT assay; type: functional; details: ATCC 6538, 24 h; outline: as §1
Escherichia coli = test: Antimicrobial activity against Escherichia coli ATCC 35218 after 24 hrs by MTT assay; type: functional; details: ATCC 35218, 24 h; outline: as §1
Bacillus subtilis = test: Antimicrobial activity against Bacillus subtilis ATCC 6633 after 24 hrs by MTT assay; type: functional; details: ATCC 6633, 24 h; outline: as §1

Q: How did the IC50 [1] turn out when Oc1ccccc1/C=N/CCCCCC/N=C/c1ccccc1O was run?
A: Its IC50 is 44.6 µM.

Q: For O=C(NCCCCCCNC(=O)c1ccccc1O)c1ccccc1O, which IC50 [1] is on record?
A: The IC50 was over 140 µM.

Q: With O=C(NCCCNC(=O)c1ccccc1O)c1ccccc1O as the compound, how does the IC50 [1] read?
A: The IC50 was 41.8 µM.

Q: What does the source list for O=C(NCC/N=C/c1cc(I)ccc1O)c1ccccc1O?
A: MIC (Pseudomonas aeruginosa): > 50 µg/mL; IC50 [1]: 2.75 µM; MIC (Staphylococcus aureus): 25 µg/mL (≈ 60.9 µM); MIC (Escherichia coli): 25 µg/mL (≈ 60.9 µM); MIC (Bacillus subtilis): > 50 µg/mL

Q: With O=C(NCC/N=C/c1cc(Cl)cc(Cl)c1O)c1ccccc1O as the compound, how does the MIC (Pseudomonas aeruginosa) read?
A: The MIC was over 50 µg/mL.

Q: And the IC50 [1]?
A: Its IC50 is 7.08 µM.

Q: And the MIC (Staphylococcus aureus)?
A: The MIC was over 50 µg/mL.

Q: And the MIC (Escherichia coli)?
A: Its MIC is 1.56 µg/mL (≈ 4.42 µM).

Q: And the MIC (Bacillus subtilis)?
A: Its MIC is 3.13 µg/mL (≈ 8.86 µM).

Q: O=C(NCCCC/N=C/c1cc(Br)ccc1O)c1ccccc1O was tested. Which IC50 [1] did it give?
A: Its IC50 is 16 µM.

Q: How did the IC50 [1] turn out when O=C(NCCCCCC/N=C/c1cc(F)ccc1O)c1ccccc1O was run?
A: Its IC50 is 112 µM.

Q: For Oc1ccccc1/C=N/CCC/N=C/c1ccccc1O, which IC50 [1] is on record?
A: The IC50 was 43.4 µM.

Q: With O=C(NCC/N=C/c1cc(Br)ccc1O)c1ccccc1O as the compound, how does the IC50 [1] read?
A: The IC50 was 17.1 µM.

Q: With O=C(NCCCC/N=C/c1cc(F)ccc1O)c1ccccc1O as the compound, how does the IC50 [1] read?
A: Its IC50 is 19.2 µM.

Q: How did the IC50 [1] turn out when O=C(NCC/N=C/c1cc(Cl)ccc1O)c1ccccc1O was run?
A: Its IC50 is 8.69 µM.

Q: How did the IC50 [1] turn out when O=C(NCCCCNC(=O)c1ccccc1O)c1ccccc1O was run?
A: The IC50 was 38.3 µM.

Q: With Oc1ccccc1/C=N/CCCC/N=C/c1ccccc1O as the compound, how does the IC50 [1] read?
A: The IC50 was 44 µM.

Q: With O=C(NCCCCCC/N=C/c1cc(Cl)cc(Cl)c1O)c1ccccc1O as the compound, how does the IC50 [1] read?
A: Its IC50 is over 122 µM.

Q: For O=C(NCC/N=C/c1cc(Br)cc(Br)c1O)c1ccccc1O, which MIC (Pseudomonas aeruginosa) is on record?
A: The MIC was 12.5 µg/mL (≈ 28.3 µM).

Q: What about the IC50 [1] of the same compound?
A: Its IC50 is 1.22 µM.

Q: And the MIC (Staphylococcus aureus)?
A: The MIC was 12.5 µg/mL (≈ 28.3 µM).

Q: And the MIC (Escherichia coli)?
A: The MIC was 6.25 µg/mL (≈ 14.1 µM).

Q: And the MIC (Bacillus subtilis)?
A: The MIC was 1.56 µg/mL (≈ 3.53 µM).

Q: How did the IC50 [1] turn out when O=C(NCC/N=C/c1cc(I)cc(I)c1O)c1ccccc1O was run?
A: The IC50 was 23.7 µM.

Q: O=C(NCCCCCC/N=C/c1cc(Br)ccc1O)c1ccccc1O was tested. Which IC50 [1] did it give?
A: Its IC50 is 29.9 µM.

Q: With O=C(NCCC/N=C/c1c(O)ccc2ccccc12)c1ccccc1O as the compound, how does the MIC (Pseudomonas aeruginosa) read?
A: The MIC was 12.5 µg/mL (≈ 35.9 µM).

Q: What about the IC50 [1] of the same compound?
A: The IC50 was 8.61 µM.

Q: What about the MIC (Staphylococcus aureus) of the same compound?
A: Its MIC is 25 µg/mL (≈ 71.8 µM).

Q: What about the MIC (Escherichia coli) of the same compound?
A: The MIC was over 50 µg/mL.

Q: And the MIC (Bacillus subtilis)?
A: Its MIC is 25 µg/mL (≈ 71.8 µM).

Q: For Oc1ccccc1/C=N/CC/N=C/c1ccccc1O, which IC50 [1] is on record?
A: Its IC50 is over 186 µM.

Q: O=C(NCCC/N=C/c1ccccc1O)c1ccccc1O was tested. Which IC50 [1] did it give?
A: The IC50 was 41.9 µM.

Q: Which IC50 [1] does the source give for O=C(NCCCCCC/N=C/c1ccccc1O)c1ccccc1O here?
A: Its IC50 is 65.1 µM.

Q: For O=C(NCCCCCC/N=C/c1cc(Br)cc(Br)c1O)c1ccccc1O, which IC50 [1] is on record?
A: Its IC50 is 12.5 µM.

Q: O=C(NCCCCCC/N=C/c1cc(I)cc(I)c1O)c1ccccc1O was tested. Which IC50 [1] did it give?
A: The IC50 was 25.8 µM.

Q: How did the IC50 [1] turn out when O=C(NCCCCCC/N=C/c1c(O)ccc2ccccc12)c1ccccc1O was run?
A: The IC50 was over 128 µM.

Q: How did the IC50 [1] turn out when O=C(NCCC/N=C/c1cc(Cl)cc(Cl)c1O)c1ccccc1O was run?
A: Its IC50 is 7.49 µM.

Q: For O=C(NCCC/N=C/c1cc(Br)cc(Br)c1O)c1ccccc1O, which IC50 [1] is on record?
A: Its IC50 is 13.8 µM.

Q: How did the IC50 [1] turn out when O=C(NCC/N=C/c1ccccc1O)c1ccccc1O was run?
A: The IC50 was 25.5 µM.

Q: For O=C(NCCC/N=C/c1cc(F)ccc1O)c1ccccc1O, which MIC (Pseudomonas aeruginosa) is on record?
A: Its MIC is 1.56 µg/mL (≈ 4.93 µM).

Q: And the IC50 [1]?
A: The IC50 was 5.56 µM.

Q: What about the MIC (Staphylococcus aureus) of the same compound?
A: Its MIC is 1.56 µg/mL (≈ 4.93 µM).

Q: What about the MIC (Escherichia coli) of the same compound?
A: The MIC was 3.13 µg/mL (≈ 9.89 µM).

Q: What about the MIC (Bacillus subtilis) of the same compound?
A: The MIC was 25 µg/mL (≈ 79 µM).

Q: For O=C(NCC/N=C/c1c(O)ccc2ccccc12)c1ccccc1O, which IC50 [1] is on record?
A: The IC50 was 29.2 µM.

Q: For O=C(NCCNC(=O)c1ccccc1O)c1ccccc1O, which IC50 [1] is on record?
A: The IC50 was 55 µM.

Q: O=C(NCCCCCC/N=C/c1cc(I)ccc1O)c1ccccc1O was tested. Which IC50 [1] did it give?
A: Its IC50 is 56.9 µM.

Q: Which IC50 [1] does the source give for O=C(NCCC/N=C/c1cc(I)cc(I)c1O)c1ccccc1O here?
A: The IC50 was 23.5 µM.

Q: What does the source list for O=C(NCCC/N=C/c1cc(I)ccc1O)c1ccccc1O?
A: MIC (Pseudomonas aeruginosa): 6.25 µg/mL (≈ 14.7 µM); IC50 [1]: 3.54 µM; MIC (Staphylococcus aureus): > 50 µg/mL; MIC (Escherichia coli): 3.13 µg/mL (≈ 7.38 µM); MIC (Bacillus subtilis): 25 µg/mL (≈ 58.9 µM)

Q: O=C(NCC/N=C/c1cc(F)ccc1O)c1ccccc1O was tested. Which IC50 [1] did it give?
A: Its IC50 is 34.2 µM.

Q: Which IC50 [1] does the source give for O=C(NCCCC/N=C/c1ccccc1O)c1ccccc1O here?
A: The IC50 was 43.4 µM.

Q: Which MIC (Pseudomonas aeruginosa) does the source give for O=C(NCCC/N=C/c1cc(Br)ccc1O)c1ccccc1O here?
A: Its MIC is 3.13 µg/mL (≈ 8.3 µM).

Q: What about the IC50 [1] of the same compound?
A: Its IC50 is 0.875 µM.

Q: And the MIC (Staphylococcus aureus)?
A: Its MIC is 3.13 µg/mL (≈ 8.3 µM).

Q: And the MIC (Escherichia coli)?
A: Its MIC is 0.39 µg/mL (≈ 1.03 µM).

Q: And the MIC (Bacillus subtilis)?
A: Its MIC is 1.56 µg/mL (≈ 4.14 µM).

Q: Which IC50 [1] does the source give for O=C(NCCCC/N=C/c1cc(Cl)cc(Cl)c1O)c1ccccc1O here?
A: Its IC50 is 7.74 µM.

Q: O=C(NCCCC/N=C/c1cc(Br)cc(Br)c1O)c1ccccc1O was tested. Which IC50 [1] did it give?
A: Its IC50 is 6.61 µM.

Q: O=C(NCCCC/N=C/c1cc(I)cc(I)c1O)c1ccccc1O was tested. Which IC50 [1] did it give?
A: The IC50 was 11.1 µM.

Q: How did the IC50 [1] turn out when O=C(NCCCC/N=C/c1c(O)ccc2ccccc12)c1ccccc1O was run?
A: The IC50 was 8.55 µM.

Q: How did the MIC (Pseudomonas aeruginosa) turn out when O=C(NCCCC/N=C/c1cc(Cl)ccc1O)c1ccccc1O was run?
A: The MIC was 12.5 µg/mL (≈ 36 µM).

Q: What about the IC50 [1] of the same compound?
A: Its IC50 is 6.69 µM.

Q: What about the MIC (Staphylococcus aureus) of the same compound?
A: The MIC was 25 µg/mL (≈ 72.1 µM).

Q: And the MIC (Escherichia coli)?
A: Its MIC is over 50 µg/mL.

Q: What about the MIC (Bacillus subtilis) of the same compound?
A: The MIC was 25 µg/mL (≈ 72.1 µM).

Q: Which IC50 [1] does the source give for O=C(NCCCCCC/N=C/c1cc(Cl)ccc1O)c1ccccc1O here?
A: Its IC50 is 26.7 µM.

Q: With O=C(NCCC/N=C/c1cc(Cl)ccc1O)c1ccccc1O as the compound, how does the MIC (Pseudomonas aeruginosa) read?
A: The MIC was over 50 µg/mL.

Q: What about the IC50 [1] of the same compound?
A: Its IC50 is 4.93 µM.

Q: And the MIC (Staphylococcus aureus)?
A: Its MIC is over 50 µg/mL.

Q: And the MIC (Escherichia coli)?
A: The MIC was 25 µg/mL (≈ 75.1 µM).

Q: What about the MIC (Bacillus subtilis) of the same compound?
A: Its MIC is over 50 µg/mL.

Q: How did the MIC (Pseudomonas aeruginosa) turn out when O=C(NCCCC/N=C/c1cc(I)ccc1O)c1ccccc1O was run?
A: Its MIC is 3.13 µg/mL (≈ 7.14 µM).

Q: And the IC50 [1]?
A: The IC50 was 1.48 µM.

Q: And the MIC (Staphylococcus aureus)?
A: Its MIC is over 50 µg/mL.

Q: What about the MIC (Escherichia coli) of the same compound?
A: Its MIC is 6.25 µg/mL (≈ 14.3 µM).

Q: And the MIC (Bacillus subtilis)?
A: The MIC was 1.56 µg/mL (≈ 3.56 µM).
